# Reference: the array DNA melting data of Ke et al. (doi:10.1101/2024.01.08.574731)
# Key:
# [1] = folding enthalpy; higher = less favourable; fluorescence melt of hairpins on a sequencing array, two-state fit; conditions: sodium 0.088 M
# Outline: (§1)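 Cy3 signals were normalised both to pre-quench Cy3 and to control constructs. They came from library hairpins carrying annealed Cy3 and quencher oligos on a sequenced MiSeq flow cell, imaged in 50 mM Na-HEPES pH 8.0, 25 mM NaCl, in 2.5 °C steps up to 60 °C. Bootstrapped two-state fits gave melting temperature and folding enthalpy, and four replicates were combined by inverse variance. Fitted temperatures were then raised by 9.35 °C to match UV melts.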
# [2] = melting temperature; fluorescence melt of hairpins on a sequencing array, two-state fit, raised by 9.35 °C to match UV melts; conditions: sodium 0.088 M
# Outline: as §1
Sequence,folding enthalpy [1] [kcal/mol],Tm [2] [°C]
GAGGAAGCGAAAGCTCTC (((..(((....)))))),-13.7,35.4
GTAGTGGGAAACCACTAC (((((((....))))))),-30.3,63.4
GCCTTCGGAAACAAAGGC (((((.(....).))))),-27.5,41.9
GGACACGAAAGTGCTCC ((((((....))).))),-22.5,50.1
GTCTTTCCGAAAGGAGAC (((..(((....)))))),-10.6,29.2
GATCCGGGAAACCGGGTC ((.((((....)))).)),-41.6,54.5
GTGCTCGAAAGAGGGCAC ((((((....)))..))),-22.9,48.9
GATCAGTGATCTGATC ((((((....)))))),-36.1,50.2
GCATACGGAAACGTACGC ((.((((....)))).)),-31.4,44.2
GCCGGTCGAAAGACTGGC (((.(((....))).))),-32,68.3
GCCGCAGGAAACTGCGAC (.(((((....))))).),-13.1,48.8
GCTCAGCGAAAGCTTAGC (((.(((....))).))),-44.9,49.4
GATCACTGAAGTGATC ((((((....)))))),-36.4,56.8
GGAAGAGGAAACTTTTCC ((((.((....)).)))),-15.8,32.8
GGTGTCGAAAGACGGACC ((((((....)))..))),-16.6,40.3
GGTTTCGAAAGAACTACC ((((((....)))..))),-10.1,29.4
GAGTGCGGAAACGTGCTC (((..((....))..))),-38,49.5
GAAAGCGCGAAAGCGTTC (((..(((....)))))),-7.58,28.3
GGGAACGAAAGTTGCCCC ((((((....)))..))),-10.7,68.7
GATCCCCTGGGGGATC ((((((....)))))),-36.4,66.6
GAGGCGGGAAACCGCCCC (.(((((....))))).),-7.11,46.4
GCGGACGAAAGTCACGC ((((((....))).))),-20.9,64.8
GCGGATCTCCGC ((((....)))),-25.3,59.6

Sequence,folding enthalpy [1] [kcal/mol],Tm [2] [°C]
GTGCAGTCGAAAGACCAC (((..(((....)))))),-16.4,38.7
GGAACGGGAAACTGTTCC (((((.(....).))))),-42.4,53
GGTCGCGAAAGCGCAACC ((((((....)))..))),-13.1,42.4
GTCTGGCGAAAGCCGGAC (((.(((....))).))),-25.6,69
GGACTCGAAAGAGTATCC ((((((....)))..))),-13.8,33.3
GATCCCAGCGGGATC ((((((...)))))),-37.9,68.9
GGAGCCGGAAACGACTCC ((((.((....)).)))),-55.2,52
GGGTGCGGAAACGCGCTC (.(.(((....))).).),-16.5,57.2
GATCCAGGCTTGGATC ((((((....)))))),-43.8,54.8
GATCAAGGGGTTGATC ((((((....)))))),-29.4,42.8
GGTATGGGAAACCATGCC ((.((((....)))).)),-37.4,51.3
GCGTCTTCACGC ((((....)))),-26.9,51.4
GACGTTGGAAACAACGTC (((((((....))))))),-39.1,68
GATCCTTCGAAGGATC ((((((....)))))),-49.6,54.1
GACGCGGGAAACCGCATC ((.((((....)))).)),-13.4,40.1
GATCTGCTAGCAGATC ((((((....)))))),-48.5,60.9
GAGGGCGAAAGCCACCTC ((((((....)))..))),-11,38.1
GGTCGCGAAAGCGATACC ((((((....)))..))),-11.3,47.7
GTACCCGAAAGGGAGTAC ((((((....)))..))),-15.3,39.9
GATCTATAAATAGATC ((((((....)))))),-35.4,39.9
GGTAAGGGAAACCTTGCC ((.((((....)))).)),-29.6,48.3
AACAGGAAACTGTT (((((....))))),-14.7,40.5
GATCATATTAATGATC ((((((....)))))),-34.1,47.9

Sequence,folding enthalpy [1] [kcal/mol],Tm [2] [°C]
GATCGATGGTTCGATC ((((((....)))))),-43,51.2
GGCTGAGGAAACTTAGCC ((((.((....)).)))),-36.3,50.2
GTAGGTGCGAAAGCATAC (((..(((....)))))),-8.27,31.1
GGGGTTGGAAACGACTCC ((.((.(....).)).)),-23.1,41.6
GAAGTGCGAAAGCAATTC (((.(((....))).))),-28.2,52.8
GCTTTGACGAAAGTCAGC (((..(((....)))))),-12,33.2
GATCCTGTCCAGGATC ((((((....)))))),-48.3,58.1
CGTCTCCGGAAACGGACG (((..(((....)))))),-14.7,37.8
GGCACCGAAAGGTACGCC ((((((....)))..))),-27.3,51.4
GCGAAAGTTCGC ((((....)))),-19.6,47.2
GGGGCTGGAAACAGCTCC ((.((((....)))).)),-28.5,57.7
GCTCCACGAAAGTGCAGC (((.(((....))).))),-22.1,46.2
GGTTCCTCGAAAGAGACC (((..(((....)))))),-10.1,25.8
GCAGGTCGAAAGACTTGC (((.(((....))).))),-41.2,56.7
GCAACGCGAAAGCGGAGC ((..(((....)))..)),-24.5,63.9
GTCCGAGGAAACTCGGGC (.(((((....))))).),-30.3,59.5
GGGCACCGAAAGGTACCC (((.(((....))).))),-35.1,56.7
GCGGCTGGAAACAACCGC ((((.((....)).)))),-45,54
GCGCAGGGAAACTTGCGC (((((.(....).))))),-43.4,60.2
GCAGTGCGAAAGCATCGC ((..(((....)))..)),-14.9,55.2
GATCACCACTGTGATC ((((((....)))))),-43.5,56.1
GGAGGTGGAAACGCTTCC (((.(.(....).).))),-23.3,34.3
GGGAGGCGAAAGCCCCC (((.(((....)))))),-19.2,66.3

Sequence,folding enthalpy [1] [kcal/mol],Tm [2] [°C]
GGAAGGCGAAAGCCATCC (((.(((....))).))),-21.1,53.3
GCGTCTGCGAAAGCACGC (((..(((....)))))),-18.5,52.3
GATCCCCAGGGGATC ((((((...)))))),-33.1,61.9
GGTGTATCGAAAGATACC (((..(((....)))))),-14.7,43.3
GATCGTATTAACGATC ((((((....)))))),-37.1,55.9
GATAGCGGAAACGCTATC (((((((....))))))),-34.4,65.7
GATCGGTTTCCCGATC ((((((....)))))),-40.4,57.1
GCGCAGCGAAAGCCGAGC ((.(.((....)).).)),-9.37,46.7
GAATGCGAAAGCAGATTC ((((((....)))..))),-15.6,43.2
GCAGTTGAAAAACTGC ((((((....)))))),-37.8,58.9
GATCTGTTCGCAGATC ((((((....)))))),-47.6,53.4
GACCACCGAAAGGTCGTC (((.(((....))).))),-29.5,45.1
GGTGGCCGAAAGGCGACC (((.(((....))).))),-30.2,66.2
GGCAGGACGAAAGTCGCC (((..(((....)))))),-38.2,55.4
GTGGCCGGAAACAGCCAC (((((.(....).))))),-47.6,54.5
GACTTCGGAAACGAAGCC (.(((((....))))).),-15,45.6
GGGCGGTCGAAAGACCCC (((..(((....)))))),-15.3,53.9
GCGGTAGCCGC ((((...)))),-11.8,61.2
GATCAGGAACTGATC ((((((...)))))),-39.4,60.6
GCCAGAGCGAAAGCTGGC (((..(((....)))))),-31.3,60
GTTCACGAAAGTGTGAAC ((((((....)))..))),-25.7,47.3
GATCGGATACCGATC ((((((...)))))),-36.4,56.6
GCGTCGCGAAAGCAAGGC ((.(.((....)).).)),-17.1,43.8
